The source of these data is ChEMBL document CHEMBL1139822, “Cytotoxicity of the novel spin trapping compound 5-ethoxycarbonyl-3,5-dimethyl-pyrroline N-oxide (3,5-EDPO) and its derivatives” (Bioorg Med Chem Lett, 2007).

The test system of data set [1] is Hepatocyte. In words: Cytotoxicity in primary rat hepatocytes assessed as decrease in number of hepatocytes after 24 hrs. Set-up: scale not given: the % may be the effect or the level left. The data set is classed as cell-based.
Data set [2] concerns Hepatocyte. In words: Cytotoxicity in primary rat hepatocytes assessed as increase in LDH release after 24 hrs. The class given is cell-based. (In general: LDH leaks from cells whose membrane has failed.)
In data set [3] the test system is SW480. In words: Cytotoxicity against human SW480 cells at 50 mM after 24 hrs. The class given is functional. In outline: (§1)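 Human colon carcinoma SW480 cultures were exposed to spin traps at 10 to 100 mM for 24 h. Cytotoxicity was read as the dose-dependent loss in cell number. LDH released into the culture supernatant was also measured and expressed per cell as % of non-treated control. Apoptotic nuclei were stained to distinguish necrosis from apoptosis.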

Data set [4] relates to SW480. In words: Cytotoxicity against human SW480 cells at 100 mM after 24 hrs. The data set is classed as functional. Put shortly:
as §1

On to `CC1C=[N+]([O-])C(C)(C(=O)OC(C)C)C1` (stereo unspecified), for which the results for the Activity in the data set with Hepatocyte [1], with Hepatocyte [2] and with SW480 [3] were 60%, “Active” and less than 25%, respectively.
In the same order, the values of `CCOC(=O)C1(C)C(C)CC=[N+]1[O-]` (stereo unspecified) are 60%, “Active” and less than 25%.
In turn, `CCCOC(=O)C1(C)CC(C)C=[N+]1[O-]` (stereo unspecified) had an Activity in the data set with SW480 [3] of less than 25%.
The compound `CCCOC(=O)C1(C)C(C)CC=[N+]1[O-]` (stereo unspecified) yielded an Activity with SW480 [4] of 95%.
With `CCOC(=O)C1(C)CC(C)C=[N+]1[O-]` (stereo unspecified), the Activity in the data set with Hepatocyte [1] is reported as 60%; in the data set with Hepatocyte [2], “Active”; with SW480 [3], less than 25%.
